In PMC6004563 (ACS Medicinal Chemistry Letters, 2018):
Blank lines part the entries; values can stand above or below the molecule they belong to.

Assays:
[1] = target: T1, pre-let-7d−Lin28 interaction (Mus musculus, UniProt Q8K3Y3); test: electrophoretic mobility shift assay; type: binding, murine; settings: pre-let-7d with Lin28, dose response
T1 sequence (Q8K3Y3 2-209): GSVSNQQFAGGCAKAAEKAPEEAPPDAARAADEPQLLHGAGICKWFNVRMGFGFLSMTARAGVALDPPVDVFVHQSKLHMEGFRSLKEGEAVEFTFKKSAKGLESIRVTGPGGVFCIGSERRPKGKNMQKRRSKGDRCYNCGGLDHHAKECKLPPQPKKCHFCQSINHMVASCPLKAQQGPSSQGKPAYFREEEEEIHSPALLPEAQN

biotinylated pre-let-7d = test: SPR binding to biotinylated pre-let-7d; settings: 100, 50, 25, 12.5 and 6.25 µM
[2] = target: Dicer-mediated pre-let-7d maturation (Homo sapiens, UniProt Q9UPY3); test: Selectivity: Dicer-mediated pre-let-7d maturation; type: biochemical; settings: compound at 100 µM
[3] = target: eIF4E−4E-BP1 protein-protein interaction (Homo sapiens, UniProt P06730); test: Selectivity: cat-ELCCA of the eIF4E−4E-BP1 protein-protein interaction; type: binding; settings: compound at 100 µM
[4] = target: T2, pre-let-7d–Lin28A interaction (Mus musculus, UniProt Q8K3Y3); test: cat-ELCCA of the pre-let-7d–Lin28A interaction; type: binding, murine
T2 sequence (Q8K3Y3 2-209): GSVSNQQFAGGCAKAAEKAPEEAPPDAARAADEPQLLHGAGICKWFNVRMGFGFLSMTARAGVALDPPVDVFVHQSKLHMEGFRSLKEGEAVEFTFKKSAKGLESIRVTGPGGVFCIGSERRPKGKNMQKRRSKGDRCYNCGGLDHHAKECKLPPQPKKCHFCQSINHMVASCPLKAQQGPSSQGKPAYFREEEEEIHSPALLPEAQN
Procedure, shortened: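 Murine Lin28A, expressed as an N-terminal HaloTag fusion and biotin-labelled, was immobilised in streptavidin-coated wells. Wells were then incubated with pre-let-7d bearing a 5′-trans-cyclooctene click handle. Bound RNA was detected by click reaction with methyltetrazine-labelled HRP, then HRP substrate, with chemiluminescence as read-out. Washing steps were included.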

[5] = target: T3, HaloTag-mLin28A (biotinylated) (Mus musculus, UniProt Q8K3Y3 1-209); test: cat-ELCCA
T3 sequence: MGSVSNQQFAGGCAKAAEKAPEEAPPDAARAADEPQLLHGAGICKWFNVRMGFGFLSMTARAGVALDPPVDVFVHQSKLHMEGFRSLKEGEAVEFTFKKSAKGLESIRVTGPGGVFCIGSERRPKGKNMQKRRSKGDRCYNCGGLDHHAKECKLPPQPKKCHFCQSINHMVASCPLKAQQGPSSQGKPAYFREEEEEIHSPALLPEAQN

Chain of Dicer-mediated pre-let-7d maturation (Q9UPY3 whole entry): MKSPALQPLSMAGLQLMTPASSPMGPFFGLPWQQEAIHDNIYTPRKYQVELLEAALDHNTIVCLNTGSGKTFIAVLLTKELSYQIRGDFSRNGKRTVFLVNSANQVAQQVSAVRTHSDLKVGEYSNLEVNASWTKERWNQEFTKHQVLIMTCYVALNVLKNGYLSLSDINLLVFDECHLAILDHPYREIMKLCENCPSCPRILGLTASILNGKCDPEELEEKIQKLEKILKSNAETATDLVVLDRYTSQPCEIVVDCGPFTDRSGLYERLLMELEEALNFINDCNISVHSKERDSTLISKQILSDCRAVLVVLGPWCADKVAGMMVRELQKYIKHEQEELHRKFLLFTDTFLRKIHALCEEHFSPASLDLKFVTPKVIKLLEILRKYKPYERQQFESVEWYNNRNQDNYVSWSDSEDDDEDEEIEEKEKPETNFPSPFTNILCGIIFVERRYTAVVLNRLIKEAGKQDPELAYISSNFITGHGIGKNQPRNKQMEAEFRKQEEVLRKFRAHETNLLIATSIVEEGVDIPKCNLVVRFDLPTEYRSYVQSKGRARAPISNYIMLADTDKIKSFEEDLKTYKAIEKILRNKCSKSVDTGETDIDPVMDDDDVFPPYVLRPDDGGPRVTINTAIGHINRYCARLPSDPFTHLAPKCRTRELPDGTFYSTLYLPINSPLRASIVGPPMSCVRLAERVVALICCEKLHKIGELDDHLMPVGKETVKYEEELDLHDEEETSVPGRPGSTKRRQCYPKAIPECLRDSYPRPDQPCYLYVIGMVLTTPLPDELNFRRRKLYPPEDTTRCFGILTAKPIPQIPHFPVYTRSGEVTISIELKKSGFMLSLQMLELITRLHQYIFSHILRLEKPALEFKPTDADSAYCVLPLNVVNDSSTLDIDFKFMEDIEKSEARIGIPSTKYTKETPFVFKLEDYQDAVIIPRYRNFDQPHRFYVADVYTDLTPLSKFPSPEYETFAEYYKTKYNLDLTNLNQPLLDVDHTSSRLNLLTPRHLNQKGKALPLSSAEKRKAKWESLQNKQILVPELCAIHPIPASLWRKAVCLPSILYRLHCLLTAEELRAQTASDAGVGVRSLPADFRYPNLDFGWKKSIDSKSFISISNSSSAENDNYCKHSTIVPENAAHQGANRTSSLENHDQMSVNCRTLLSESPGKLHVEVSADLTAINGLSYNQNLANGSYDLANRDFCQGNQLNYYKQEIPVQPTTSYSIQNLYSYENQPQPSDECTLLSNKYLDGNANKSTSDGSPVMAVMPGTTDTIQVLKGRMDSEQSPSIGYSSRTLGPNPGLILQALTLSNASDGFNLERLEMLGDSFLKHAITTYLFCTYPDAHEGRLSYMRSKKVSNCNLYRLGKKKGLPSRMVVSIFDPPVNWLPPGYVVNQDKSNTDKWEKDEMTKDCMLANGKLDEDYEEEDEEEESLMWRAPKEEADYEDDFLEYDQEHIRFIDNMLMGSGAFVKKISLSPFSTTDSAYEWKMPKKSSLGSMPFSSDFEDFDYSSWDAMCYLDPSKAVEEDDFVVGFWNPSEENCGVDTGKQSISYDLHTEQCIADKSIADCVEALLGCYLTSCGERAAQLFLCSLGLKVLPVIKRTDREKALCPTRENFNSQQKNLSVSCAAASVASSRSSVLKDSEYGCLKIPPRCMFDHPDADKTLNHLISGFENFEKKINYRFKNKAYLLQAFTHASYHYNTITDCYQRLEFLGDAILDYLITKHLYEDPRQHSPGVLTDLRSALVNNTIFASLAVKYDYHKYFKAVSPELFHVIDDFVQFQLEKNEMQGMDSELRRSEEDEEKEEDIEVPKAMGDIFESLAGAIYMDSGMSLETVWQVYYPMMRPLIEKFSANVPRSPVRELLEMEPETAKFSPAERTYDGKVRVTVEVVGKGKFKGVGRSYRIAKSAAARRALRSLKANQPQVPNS
Chain of eIF4E−4E-BP1 protein-protein interaction (P06730 whole entry): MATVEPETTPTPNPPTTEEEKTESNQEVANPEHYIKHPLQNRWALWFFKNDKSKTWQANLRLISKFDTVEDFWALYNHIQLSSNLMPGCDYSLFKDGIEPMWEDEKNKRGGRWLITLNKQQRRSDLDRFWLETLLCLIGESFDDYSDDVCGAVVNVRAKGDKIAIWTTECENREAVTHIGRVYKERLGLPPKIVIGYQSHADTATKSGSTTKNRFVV

activity in EMSA [1]: concentration-responsive activity
binding to pre-let-7d (SPR) (biotinylated pre-let-7d): not pre-let-7d
inhibition of Dicer-mediated pre-let-7d maturation [2]: insignificant inhibition
inhibition of cat-ELCCA-based PPI assay [3]: insignificant inhibition
Molecule: Cc1ccc(S(=O)(=O)Nc2ccc(C)cc2NS(=O)(=O)c2cccc(C(F)(F)F)c2)cc1 [CCG-234459]

activity in EMSA [1]: concentration-responsive activity
binding to pre-let-7d (SPR) (biotinylated pre-let-7d): not pre-let-7d
inhibition of Dicer-mediated pre-let-7d maturation [2]: insignificant inhibition
inhibition of cat-ELCCA-based PPI assay [3]: insignificant inhibition
Molecule: Cc1ccc(S(=O)(=O)Nc2ccc(F)cc2NS(=O)(=O)c2ccc(C)cc2)cc1 [CCG-233094]

The next lines start with the molecule.

Molecule: O=S(=O)(c1ccccc1)N1CCN(S(=O)(=O)c2ccccc2)c2ccccc21 [Compound 5]
activity (inhibition of pre-let-7d–Lin28A) [4]: inactive

Molecule: O=S(=O)(Nc1cccc(NS(=O)(=O)c2ccccc2)c1)c1ccccc1 [Compound 4, N,N′-(1,3-phenylene)dibenzenesulfonamide]
activity (inhibition of pre-let-7d–Lin28A) [4]: inactive

Molecule: Nc1ccccc1NS(=O)(=O)c1ccccc1 [Compound 3]
activity (inhibition of pre-let-7d–Lin28A) [4]: inactive

Molecule: O=C(Nc1ccccc1NC(=O)c1ccccc1)c1ccccc1 [Compound 6]
activity (inhibition of pre-let-7d–Lin28A) [4]: inactive

B1: 5'-TCO-pre-let-7d (structured_RNA)
RNA: AGAGGUAGUAGGUUGCAUAGUUUUAGGGCAGGGAUUUUGCCCACAAGGAGGUAACUAUACGACCUGCUGCCUUUCU
modifications: 5'-phosphate pentylamine (N5) linked to TCO-PEG4
Kd [5]: 106 nM
